S100A4 inh HTS: inhibitors of S100A4-myosin IIA peptide binding, primary screen, biochemical, fluorescence polarization, TAMRA-MyoIIA peptide; inhibition, % at 10.7 µM; AID 652163, 2013; 360,000 tested, 0.14% active;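 active means mean inhibition of at least 70% across replicates, with every replicate also reaching that level; inconclusive means mean inhibition reaches 70% but some replicates fall short; inactive means mean inhibition below 70%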
Target sequence (P26447 whole entry, looked up): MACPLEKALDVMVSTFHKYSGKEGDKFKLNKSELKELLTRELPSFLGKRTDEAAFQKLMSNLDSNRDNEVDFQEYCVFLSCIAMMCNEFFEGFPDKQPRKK
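Test system: S100A4 monomer protein; Medium: HEPES pH 7.2 with CaCl2, KCl, NaCl, DTT, Triton; Probe or stimulus: TAMRA-labelled myosin IIA heavy-chain peptide probe, 5 nM; Doses: one dose per compound; Times: polarization read 5 min after assay mix addition, stable 5–60 min; Benchmarks: neutral control DMSO, positive control TFP.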
Cneo AK release: Cryptococcus neoformans cell lysis inducers, primary screen, AK release luminescence, single concentration; C. neoformans lysis, adenylate kinase release luminescence, 4 h; normalised: neutral wells 0, clomiphene wells 100; lysis activity, % at 15 µM; 360,000 tested, 0.2% active;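 active means mean lysis activity across replicates of at least 80%, whatever share of replicates individually reach that level; inactive means mean lysis activity below 80%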
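Material – log-phase Cryptococcus neoformans yeast cells · Input – 5 × 10^6 yeast cells/mL · Medium – fresh YPD growth medium · Doses – single compound concentration per well · Timing – static 4 h at 37 °C with compound, 1 h detection · Detection – adenylate kinase release luminescence · Read-out – signal increase indicating cell lysis · Control set – Clomiphene as positive lysis control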
AF4-AF9 inh: inhibitors of AF4 peptide binding to AF9, primary screen, biochemical, AlphaScreen, biotin-AF4 peptide, FLAG-AF9, single point | 350,000 tested, 0.47% active | AID 651704, 2012 | inhibition, % at 10 µM | Protein AF-9 (Homo sapiens), P42568;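 active means every replicate reaching a set inhibition limit, whatever the replicate mean, cut at about 25% in these data; inconclusive means mean inhibition reaches that limit but some replicates miss it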;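 further: 0% = plate neutral control median and 100% = total signal loss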
Target sequence (P42568 whole entry, looked up): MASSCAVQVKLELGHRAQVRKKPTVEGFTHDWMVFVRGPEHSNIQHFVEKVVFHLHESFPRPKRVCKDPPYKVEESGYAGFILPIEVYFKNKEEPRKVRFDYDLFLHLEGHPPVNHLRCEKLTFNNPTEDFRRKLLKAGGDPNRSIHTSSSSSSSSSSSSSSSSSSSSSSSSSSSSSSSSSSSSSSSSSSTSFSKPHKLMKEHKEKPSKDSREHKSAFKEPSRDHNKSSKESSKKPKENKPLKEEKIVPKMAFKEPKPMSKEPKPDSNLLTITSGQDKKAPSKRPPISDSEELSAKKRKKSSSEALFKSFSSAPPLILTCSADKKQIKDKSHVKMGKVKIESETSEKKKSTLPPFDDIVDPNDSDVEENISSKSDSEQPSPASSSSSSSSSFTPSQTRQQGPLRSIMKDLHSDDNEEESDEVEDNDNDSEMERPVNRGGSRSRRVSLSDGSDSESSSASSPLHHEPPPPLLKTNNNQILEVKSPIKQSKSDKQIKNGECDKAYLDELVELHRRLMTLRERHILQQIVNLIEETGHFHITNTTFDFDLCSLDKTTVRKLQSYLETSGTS
Ecoli rRNA inh: reduced GFP signal of wild-type E. coli, primary screen, bacterial rRNA inhibitor project, GFP/RFP fluorescence, OD600, single point; E. coli WT GFP vs humanized-ribosome RFP mutants, 24 h; active compounds read low; DMSO median 0, no signal -100; AID 720706, 2013; 350,000 tested, 1.6% active; GFP signal change (wild-type ribosome), % (test concentration not listed);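 active means significant combined selectivity score with lowered wild-type GFP, culture density cut under 30%, mutant RFP and density less affected; inactive means any of these conditions unmet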
DENV2 CPE rescue: inhibitors of DENV2 cytopathic effect, primary screen, cell-based, plate reader, single concentration | DENV2-infected cells, cytopathic effect rescue | 350,000 tested, 1.7% active | CPE inhibition, % at 9.99 µM | AID 651640, 2012; in the data active means CPE inhibition above about 20%, passing the limit was not always enough; inconclusive means no clear call, values can overlap the other calls; tested in BHK-21 cells;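 further: 0% = median of neutral control wells and 100% = median of positive control wells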
PfHsp90 set2: growth inhibition of PfHsp90-expressing yeast, primary screen, antimalarial PfHsp90 inhibitor project, S. cerevisiae, BacTiter-Glo luminescence, single point, set 2. BacTiter-Glo ATP, 48 h; yeast lacking PDR1 and PDR3 efflux regulators. inhibition, % at 9.4 µM. 310,000 tested, 0.32% active;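 active means every replicate shows inhibition above about 80%, whatever the replicate mean, limit read from the data; inconclusive means mean inhibition reaches the set limit but some replicate falls short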;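 further: 0% = DMSO neutral controls and 100% = 20 µM radicicol positive controls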
Starred values were filed as active, the others as inactive; ? = inconclusive; · = no result shown; ! = repeats disagree. Rows were chosen to be rich in hits. Some 3.2% of all compounds tested hit in one or more screens of this group.

SMILES	S100A4 inh HTS	Cneo AK release	AF4-AF9 inh	Ecoli rRNA inh	DENV2 CPE rescue	PfHsp90 set2
COCC(=O)Nc1ccc2c(c1)OC[C@H](C)N(Cc1cc(F)ccc1F)C[C@@H](C)[C@@H](OC)CN(C)C2=O	11	0	1	-3	-15	·
COCC#Cc1ccc2c(c1)O[C@@H](CN(C)C(=O)Nc1ccccc1F)[C@H](C)CN([C@@H](C)CO)S2(=O)=O	-5	1	-2	1	90*	·
CC1(C(=O)NCc2ccccc2)CSCC(=O)N1CCc1c[nH]c2ccccc12 (stereo not drawn)	0	·	5	-41*	-5	·
CN1C(=O)c2cc(NC(=O)c3cccs3)ccc2OC[C@H]2O[C@@H](CC(=O)NCC3CC3)CC[C@H]21	·	-2	·	-7	20	·
C[C@H](CO)N1C[C@H](C)[C@@H](CN(C)Cc2ccncc2)Oc2ccc(NC(=O)CCCCCC(=O)Nc3ccccc3N)cc2CC1=O	-3	0	-2	-3	53*	·
Cc1ccc(C2Nc3ccccc3NC3=C2C(=O)OC(C)C3)cc1 (stereo not drawn)	11	·	4	0	-9	-2
CCNC(=O)C[C@@H]1CC[C@H]2[C@@H](COc3ccc(NC(=O)c4cscn4)cc3C(=O)N2C)O1	-3	3	-1	2	20	·
Nc1c(C(=O)c2ccccc2)sc2nsc(SCCN3CCOCC3)c12	-6	0	-2	-27*	-4	·
C[C@@H]1CCCCO[C@@H](CN(C)Cc2ccc(C(=O)O)cc2)[C@H](C)CN([C@H](C)CO)C(=O)c2cc(NC(=O)c3ccccc3)ccc2O1	-4	48	-5	3	79*	·
CN(C)C(=O)C[C@@H]1CC[C@H]2[C@@H](COc3ccc(NC(=O)C4CC4)cc3C(=O)N2C)O1	17	5	·	5	·	·
C[C@H]1CN([C@@H](C)CO)C(=O)CCCn2cc(nn2)CO[C@H]1CN(C)S(=O)(=O)c1ccc2c(c1)OCCCO2	-6	3	-2	3	31*	·
COc1cc(C2(c3ccc(O)c(OC)c3)C(=O)Nc3c(Br)cc(Br)cc32)ccc1O	-6	-1	0	-48*	-5	7
O=C(c1ccc(-c2ccccc2)c(F)c1)C1CCCN(CCCn2cccn2)C1 (stereo not drawn)	15	0	12	-22*	0	30
Cc1noc(C)c1NC(=O)Nc1ccc2c(c1)CC(=O)N([C@@H](C)CO)C[C@@H](C)[C@H](CN(C)Cc1ccc(-c3ccccc3)cc1)O2	13	·	6	-4	4	·
C[C@@H]1CN([C@H](C)CO)C(=O)CCCn2cc(nn2)CO[C@@H]1CN(C)Cc1cccnc1	·	·	·	1	·	·
CN(C)CCCN(C(=O)c1ccc(S(=O)(=O)N(C)Cc2ccccc2)cc1)c1nc2c(F)cccc2s1	-3	0	11	-33*	15	-1
CCCCCCCCSC1=CC(=O)C(OC)=C(OC)C1=O	-2	-2	13	9	71*	·
CCN(CC)S(=O)(=O)c1cccc(NC(=O)c2ccc(Br)cc2)c1	0	·	-2	0	4	96*
Nc1ccc(-n2cnc3cc([N+](=O)[O-])ccc32)cc1	·	16	·	·	·	-1
NC(=O)[C@@H]1[C@H]2C(=O)O[C@H](c3ccccc3)[C@H](c3ccccc3)N2[C@H](c2ccccc2OCCO)[C@@]12C(=O)Nc1ccccc12	7	18	14	·	-2	·
CCOC(=O)C1=C(Cc2ccc(Cl)cc2)C(=O)c2ccccc2C1=O	·	-7	·	·	·	105*
COc1ccc(S(=O)(=O)Nc2cccc3c2O[C@@H](CN(C)C(=O)Nc2ccc4c(c2)OCO4)[C@H](C)CN([C@H](C)CO)C3=O)cc1	-34	-4	1	-1	0	·
C/C=C/c1ccc([C@H]2[C@@H](CO)N3CCCCN(C(=O)Nc4ccc(OC)cc4)C[C@@H]23)cc1	20	0	8	3	30*	·
C[C@@H]1CN([C@H](C)CO)C(=O)c2c(c3ccccc3n2C)-c2ccccc2CO[C@H]1CN(C)C(=O)CCN(C)C	8	55	3	6	-1	·
C[C@H]1CN([C@@H](C)CO)C(=O)c2cc(NC(=O)CCCCCC(=O)Nc3ccccc3N)ccc2O[C@@H]1CN(C)C(=O)Nc1ccc2c(c1)OCO2	-6	·	-1	-1	19	·
SMILES	S100A4 inh HTS	Cneo AK release	AF4-AF9 inh	Ecoli rRNA inh	DENV2 CPE rescue	PfHsp90 set2
COc1ccc2c3c(n(C)c2c1)[C@H](CO)N(CC1CC1)CC31CN(C(=O)CC2CC2)C1	17	·	5	0	-2	·
CO[C@@H]1CN(C)C(=O)c2cc(NC(=O)Nc3cccc(F)c3)ccc2OC[C@@H](C)N(C)C[C@H]1C	22	4	5	1	5	·
C[C@H](CO)N1C[C@H](C)[C@H](CN(C)C)Oc2cc(C#CC(C)(C)O)ccc2S1(=O)=O	8	-15	-1	0	13	·
CCN(CC)Cc1c(C(=O)N/N=C(\C)c2ccncc2)nnn1-c1nonc1N	-1	·	43*	3	-1	1
COc1cccc(NC(=O)C(C)OC(=O)c2n[nH]c3ccccc23)c1 (stereo not drawn)	-2	-2	1	-27*	-1	9
Cc1cccc(CCNS(=O)(=O)c2ccc3c(c2)NC(=O)CS3)c1	2	2	-2	-35*	10	2
CCCN(C)C[C@H]1OCCCC[C@H](C)Oc2ccc(NC(=O)Nc3cccc4ccccc34)cc2C(=O)N([C@@H](C)CO)C[C@H]1C	6	2	0	-5	0	·
COc1ccccc1C/C(N)=N/OC(=O)c1cccs1	0	·	-5	-25*	-6	-9
COc1ccc2c3c(n(C)c2c1)[C@@H](CO)N(C(=O)Nc1ccc(F)cc1)CC31CCN(Cc2cccnc2)CC1	·	·	39*	-2	6	·
COc1ccc(S(=O)(=O)Nc2cccc3c2O[C@H](CN(C)CC2CC2)[C@@H](C)CN([C@@H](C)CO)C3=O)cc1	-22	2	-8	-2	-6	·
CC(C)NC(=O)N(C)C[C@H]1Oc2ccc(NS(C)(=O)=O)cc2C(=O)N([C@H](C)CO)C[C@H]1C	-4	-3	-2	3	-8	·
COC(=O)c1c(NC(=O)C(Cl)Cl)sc2c1C(C(=O)OC)CC2 (stereo not drawn)	2	·	-2	-14	122*	-20

Source: PubChem
